Assay outcomes (PubChem)
Compounds with a hit are over-represented: about 5.9% of the library has one in this group of screens.
Phagocyt inh – inhibitors of macrophage phagocytosis, primary screen, imaging, J774A.1 cells, IgG beads | 110,000 compounds, 0.07% hits | inhibition, % at 5 µM | J774A.1 macrophage IgG-bead phagocytosis;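 active = inhibition above the mean of the plate negative controls plus 5 SD, cut at about 13% in these data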;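 note: phagocytic index as fraction of beads internalized from green versus red external bead signal; plate controls were DMSO negative control for no effect and cytochalasin-D positive control for full effect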
Cav3 T inh – Cav3.2 calcium influx blockers – cell-based, Fluo-4 calcium fluorescence, FDSS, MLSMR library, primary screen; Cav3.2-expressing cells; stronger effect = lower value; B-score at 10 µM; AID 449739, 2010; Voltage-dependent T-type calcium channel subunit alpha-1H (Homo sapiens), O95180; 100,000 compounds, 4% hits;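 active = single-dose well whose peak fluorescence ratio is a statistical outlier from its plate by either plate-standardised score or position-corrected B-score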
Rev-RRE block – HIV-1 Rev-RRE binding inhibitors, primary screen, biochemical, FRET, protein-RNA interaction | inhibition, % at 8 µM | Rev peptide-RRE RNA binding | P05866 | 97,000 compounds, 0.79% hits;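 active = inhibition above the screen-wide mean plus 3 SD, cut at about 35% in these data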;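 note: 0% = median DMSO wells and 100% = median Neomycin B control wells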
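Test system – labelled RRE RNA duplex and labelled Rev peptide · Signal – fluorescein-to-Cy5 FRET, 480 nm excitation · Evaluation – % inhibition of FRET ratio versus controls · Benchmarks – DMSO low control, neomycin B high control · Incubation – 5 min RNA-compound premix plus 15 min binding step, 25 °C · Medium – HEPES pH 7.5 salt buffer with EDTA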
Pyk2 oligo antag – antagonists of Pyk2 self-association, primary screen, Q293 cells, FERM NanoBiT luminescence, HTS | 99,000 compounds, 0.83% hits | Protein-tyrosine kinase 2-beta (Homo sapiens), Q14289 | stronger effect = lower value | z-score (the deposit names both 25 µM and 10 µM);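 active = Z-score of -3 or lower, scaled per plate to the spread of control and sample wells; inactive = z-score above -3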;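 note: negative z-score means lost luminescence so less FERM oligomerization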
hDAT+cocaine – changed hDAT dopamine uptake under cocaine IC80, either direction, primary screen, cocaine antagonist project, cell-based, LLC-PK1 hDAT, [14C]-dopamine uptake, MLSMR; LLC-PK1 hDAT cells, [14C]-dopamine uptake with cocaine IC80; actives deviate in either direction; Sodium-dependent dopamine transporter (Homo sapiens), Q01959; B-score at 10 µM; 110,000 compounds, 1.3% hits;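 active = Z score or B-score, a plate-position-corrected score, falls beyond the plate's 99.7% confidence bounds, in either direction; inactive = both scores lie inside the 99.7% bounds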;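 note: scored against the spread of the other compound wells on the same plate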
Measles CPE – compounds protecting cells from measles virus cytopathic effect, primary screen, measles RdRp inhibitor project, single point, MLSMR library, absorbance; Measles virus-infected cells, CPE protection; AID 841, 2007; protection (pct of control), % at 4 µM; 140,000 compounds, 1.5% hits; in the data active = protection mostly above about 24%, no sharp cut-off; inactive = mostly below about 26%
The depositor's hits bear a star; / = not tested or not shown; [ ] = dose if it differs, or a comment.

SMILES	Phagocyt inh	Cav3 T inh	Rev-RRE block	Pyk2 oligo antag	hDAT+cocaine	Measles CPE
CCC(=O)Nc1cc(ON=C(C)C)cc([N+](=O)[O-])c1	-5	/	/	/	/	96*
CCn1c(COc2ccccc2C)nnc1SCC(=O)CC(=O)Nc1ccccc1	1	-5*	1	-0.49	1.8	3
CSCCC(NC(=O)c1cccc(C)c1)C(=O)OCC(=O)NC(=O)c1cccn1C (configuration not stated)	-8	/	/	/	/	27
Cn1c(=NC(=O)CN2C(=O)C3CC=CCC3C2=O)sc2ccccc21 (configuration not stated)	-1	1.2	4	1.6	0.096	13
N#CC1=C(N)C(C#N)(C#N)C(c2cccnc2)C2CN(C(=O)OCc3ccccc3)CC=C12 (configuration not stated)	/	1.7	16	-0.64	3.9*	18
Cc1nc(SCC(=O)NCCc2ccccc2)nc(C)c1C	0	0.21	6	-0.95	-0.11	12
CCO[C@H]1OC(C(=O)N2CCN(Cc3ccc4c(c3)OCO4)CC2)=C[C@@H](C2CC2)[C@@H]1CCCO	/	1	/	/	-1.1	/
CC1=C(OC(=O)c2ccccc2)C(C)(C)C(c2ccccc2)OC1=O (configuration not stated)	0	0.42	5	-2.5	-0.6	8
COC(=O)c1ccccc1NC(=O)CSc1nc(NC(=O)c2ccccc2)c2c(C)c(C)oc2n1	0	-4.9*	2	0.33	0.26	26
CCOC(=O)N=S(=O)(Oc1ccc([N+](=O)[O-])cc1)c1ccc(Cl)cc1 (configuration not stated)	/	-4.2*	12	0.44	0.39	30
COC(=O)c1cc2c(C)c(C)c3ccccn3c-2c1C(=O)OC	0	0.097	22	1.2	-9.1*	30
O=C(Cc1ccccc1)NC1c2ccccc2-c2ccccc21	3	/	/	/	/	11
CCN1C(=O)/C(=C/C=C2/Sc3ccc4ccccc4c3N2CCO)SC1=S	123*[fluoresces]	/	/	/	/	7
C[C@H]1[C@@H](OC(=O)CCC(=O)O)O[C@@H]2OC3(C)CC[C@H]4[C@H](C)CC[C@@H]1[C@@]24OO3	/	0.99	/	/	0.58	/
Cc1ccc2cc(CN(Cc3ccc4c(c3)OCO4)Cc3nnnn3Cc3ccco3)c(=O)[nH]c2c1	-2	-6.7*	6	0.58	0.22	16
CC1CCC(NC(=O)N(CCCl)N=O)CC1 (configuration not stated)	/	/	/	/	-1.1	/
Nc1ncnc2c1nc(Sc1ccc(Cl)cc1)n2[C@@H]1O[C@@H]2COP(=O)(O)O[C@H]2[C@H]1O	/	/	/	/	-0.21	/
C=CCn1c(COc2ccc(Cl)cc2)nnc1SCc1ccc(C#N)cc1	0	-7.7*	11	-0.51	-0.48	/
Clc1ccccc1CSc1nncn1NC/C=C/c1ccccc1	-10	/	/	/	/	17
CC1CCCC(NC(=O)COC(=O)/C=C/c2ccc3c(c2)OCO3)C1C (configuration not stated)	-2	/	/	/	/	15
CO/N=C(/CS(=O)(=O)Cc1ccccc1Cl)c1ccc(Cl)cc1Cl	-1	-0.99	19	-1.4	-0.3	4
O=Cc1ccc(OC2OCCOC2Oc2ccc(C=O)cc2)cc1 (configuration not stated)	/	/	/	/	/	6
CCCOC(=O)C1NC(=O)N2C(C(=O)OCCC)C(C)(C)S[C@H]12 (some centres not stated)	/	0.23	/	/	-0.43	/
O=C(COc1ccccc1Br)NCCc1nc2ccccc2[nH]1	-12	/	/	/	/	12
CCCC(=O)N1CCN(c2nc(CC(C)C)c3c(c2C#N)CCC3)CC1	-4	-5.5*	2	-0.1	2.6*	23
SMILES	Phagocyt inh	Cav3 T inh	Rev-RRE block	Pyk2 oligo antag	hDAT+cocaine	Measles CPE
COc1ccccc1NC(NC(=O)c1ccco1)C(=O)c1ccccc1 (configuration not stated)	2	0.13	1	-0.22	35*	5
Cc1nnc(NC(=O)CSc2nnc(Cc3ccccc3)n2-c2ccccc2)s1	-2	-1.8	2	-1.4	-0.67	10
COc1ccc(C2Nc3ccccc3C(=O)N2Cc2ccco2)cc1COc1ccccc1F (configuration not stated)	0	-5.2*	13	-2.3	0.042	3
COC(=O)CSc1nc(C)cc(C(F)(F)F)c1C#N	/	-0.06	11	-0.11	-1.2	4
O=C(Nc1cccc(O)c1)C(=O)Nc1ccccn1	/	/	/	/	/	8
Cc1nnc(SCC(=O)NCc2ccccc2)[nH]c1=O	-2	0.9	6	0.42	-1.1	55*
CC1(C)CC[C@@]23CC[C@]4(C)[C@@](OC2=O)(C3C1)[C@H]1O[C@H]1C1[C@@]2(C)CC[C@H](O)C(C)(C)C2CC[C@]14C (some centres not stated)	/	0.027	/	/	-0.1	/
CCCCn1c(=NC(=O)c2cccnc2)c(C#N)cc2c(=O)n3cccc(C)c3nc21	0	/	49*	-0.7	/	5
Fc1ccc2c(c1)C(c1ccncc1)=NNC(c1cccnc1)=N2	-4	-0.057	1	0.74	0.76	30
CCOC(=O)Cn1c2ccccc2c2nc3ccccc3nc21	-1	-1.5	-3	-0.42	0.98	46*
COc1ccc(-c2nc(-c3ccc(C(=O)O)cc3)no2)cc1	/	0.77	/	/	-0.0067	/
CCc1cccc(NC(=O)C2CCCC2)c1	0	/	0	0.88	0.51	14
CCOC(=O)N1CCN(C(=O)CSc2nnc(COc3ccc(Cl)cc3)o2)CC1	0	-3.2*	/	/	1.5	32
CCOc1ccc2noc3c2c1C(=O)c1ccccc1-3	0	-5.7*	133*[fluorescence artefact?]	-1	0.2	24
O=C(Nc1nc(-c2ccc3c(c2)OCO3)cs1)C1COc2ccccc2O1 (configuration not stated)	-2	-5.3*	/	/	-0.28	20
CCC1=Nc2cc(C(=O)NCCCOC(C)C)ccc2Sc2ccccc21	2	-4.4	2	0.09	-7.2*	3
Cc1ccc(-n2c(CNc3ccc(F)cc3)nnc2SCC(=O)NCc2ccco2)cc1	-2	-5.2*	2	1	1.7	1
CN1CCN(c2ccc([N+](=O)[O-])cc2C(=O)c2ccc(Br)cc2)CC1	/	-1.8	7	-0.21	0.22	4
CN1CCN(C(=O)c2cc3c(n(-c4ccccc4)c2=O)CC(C)(C)CC3=O)CC1	1	0.34	-1	1.6	-0.18	6
CCOC(=O)C(C)/C(C)=N/NC(N)=S (configuration not stated)	6	/	/	/	/	5
